Calls of active or inactive are those of the source. No cut-off for these calls is given here.
Legend:
Mus musculus [1] = assay: Analgesic activity in sc dosed Swiss-Webster mouse after 30 mins; format: functional; conditions: 0.5 h
Mus musculus [2] = assay: Analgesic activity in sc dosed Swiss-Webster mouse time of peak effect; format: functional
Mus musculus [3] = assay: Analgesic activity in Swiss-Webster mouse assessed as time required for sustainance of activity at 100 mg/kg, sc; format: functional; conditions: route subcutaneous
Mus musculus [4] = assay: Inhibition of morphine sulfate-induced analgesic activity in Swiss-Webster mouse at 100 mg/kg, sc after 2 hrs; format: functional, organism-based; design: dose 100 mg/kg
Method in brief: (§1)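 Male Swiss-Webster mice, 20–25 g. Challenge was 10 mg/kg morphine sulfate in 8–10 mice, read by the modified D'Amour–Smith test. Where block was seen, morphine ED50 (95% limits) was found by Litchfield–Wilcoxon.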

Mus musculus [5] = assay: Inhibition of morphine sulfate-induced analgesic activity in Swiss-Webster mouse at 100 mg/kg, sc after 1 hr; format: functional, organism-based; design: dose 100 mg/kg; method in brief: as §1
Mus musculus [6] = assay: Analgesic activity in Swiss-Webster mouse assessed as time required for sustainance of activity at 40 mg/kg, sc; format: functional; conditions: route subcutaneous
Mus musculus [7] = assay: Inhibition of morphine sulfate-induced analgesic activity in Swiss-Webster mouse at 40 mg/kg, sc after 3 hrs; format: functional, organism-based; design: dose 40 mg/kg; method in brief: as §1
Mus musculus [8] = organism: Mus musculus; assay: Narcotic agonist activity in morphine-dependent mouse assessed as suppression of abstinence; format: functional, organism-based
Method in brief: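 Single-dose suppression test in morphine-dependent mice after withdrawal (method of Takemori et al.); compound given sc.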

Mus musculus [9] = assay: Ratio of morphine ED50 to compound ED50 for sc dosed Swiss-Webster mouse; format: functional
Mus musculus [10] = assay: Analgesic activity in Swiss-Webster mouse assessed as time required for sustainance of activity at 2.7 mg/kg, sc; format: functional; conditions: route subcutaneous
Mus musculus [11] = assay: Analgesic activity in Swiss-Webster mouse assessed as time required for sustainance of activity at 0.81 mg/kg, sc; format: functional; conditions: route subcutaneous
Mus musculus [12] = assay: Inhibition of morphine sulfate-induced analgesic activity in Swiss-Webster mouse at 0.81 mg/kg, sc after 2.5 hrs; format: functional, organism-based; design: dose 0.81 mg/kg; method in brief: as §1
Mus musculus [13] = assay: Analgesic activity in Swiss-Webster mouse assessed as time required for sustainance of activity at 2.6 mg/kg, sc; format: functional; conditions: route subcutaneous
Mus musculus [14] = assay: Inhibition of morphine sulfate-induced analgesic activity in Swiss-Webster mouse at 2.6 mg/kg, sc after 2.5 hrs; format: functional, organism-based; design: dose 2.6 mg/kg; method in brief: as §1
Mus musculus [15] = assay: Analgesic activity in Swiss-Webster mouse assessed as time required for sustainance of activity at 5 mg/kg, sc; format: functional; conditions: route subcutaneous
Mus musculus [16] = assay: Inhibition of morphine sulfate-induced analgesic activity in Swiss-Webster mouse at 100 mg/kg, sc after 3 hrs; format: functional, organism-based; design: dose 100 mg/kg; method in brief: as §1
Mus musculus [17] = assay: Inhibition of morphine sulfate-induced analgesic activity in Swiss-Webster mouse at 5.3 mg/kg, sc after 3 hrs; format: functional, organism-based; design: dose 5.3 mg/kg; method in brief: as §1
Mus musculus [18] = assay: Analgesic activity in Swiss-Webster mouse assessed as time required for sustainance of activity at 5.3 mg/kg, sc; format: functional; conditions: route subcutaneous
Mus musculus [19] = assay: Analgesic activity in Swiss-Webster mouse assessed as time required for sustainance of activity at 50 mg/kg, sc; format: functional; conditions: route subcutaneous
Mus musculus [20] = assay: Inhibition of morphine sulfate-induced analgesic activity in Swiss-Webster mouse at 50 mg/kg, sc after 2 hrs; format: functional, organism-based; design: dose 50 mg/kg; method in brief: as §1
Mus musculus [21] = assay: Analgesic activity in Swiss-Webster mouse assessed as time required for sustainance of activity at 80 mg/kg, sc; format: functional; conditions: route subcutaneous
Mus musculus [22] = assay: Inhibition of morphine sulfate-induced analgesic activity in Swiss-Webster mouse at 80 mg/kg, sc after 1 hr; format: functional, organism-based; design: dose 80 mg/kg; method in brief: as §1
Mus musculus [23] = assay: Analgesic activity in Swiss-Webster mouse assessed as time required for sustainance of activity at 380 mg/kg, sc; format: functional; conditions: route subcutaneous
Mus musculus [24] = assay: Inhibition of morphine sulfate-induced analgesic activity in Swiss-Webster mouse at 380 mg/kg, sc after 5.5 hrs; format: functional, organism-based; design: dose 380 mg/kg; method in brief: as §1

CCOC(=O)CCC(=O)Nc1ccc(CCCN2CC[C@]34CCCC[C@H]3[C@H]2Cc2ccc(O)cc24)cc1
ED50 (Mus musculus [1]): 78.2 mg/kg
Time (Mus musculus [2]): 30 min
Time (Mus musculus [3]): 2 h
inhibition (Mus musculus [4]): Active

O=C(CBr)Nc1ccccc1CCCN1CC[C@]23CCCC[C@H]2[C@H]1Cc1ccc(O)cc13
ED50 (Mus musculus [1]): > 100 mg/kg
Time (Mus musculus [3]): 1 h
inhibition (Mus musculus [5]): Active

CCOC(=O)CCC(=O)Nc1cccc(CCN2CC[C@]34CCCC[C@H]3[C@H]2Cc2ccc(O)cc24)c1
ED50 (Mus musculus [1]): 6 mg/kg
Time (Mus musculus [2]): 60 min
Time (Mus musculus [6]): 3 h
inhibition (Mus musculus [7]): Active

CCOC(=O)CCC(=O)Nc1ccc(CCN2CC[C@]34CCCC[C@H]3[C@H]2Cc2ccc(O)cc24)cc1
inhibition (Mus musculus [8]): Active
Ratio ED50 (Mus musculus [9]): 4
ED50 (Mus musculus [1]): 0.71 mg/kg
Time (Mus musculus [2]): 60 min
Time (Mus musculus [10]): 4 h

O=C(CBr)Nc1ccc(CCN2CC[C@]34CCCC[C@H]3[C@H]2Cc2ccc(O)cc24)cc1
Ratio ED50 (Mus musculus [9]): 4
ED50 (Mus musculus [1]): 0.13 mg/kg
Time (Mus musculus [2]): 30 min
Time (Mus musculus [11]): 2.5 h
inhibition (Mus musculus [12]): Active

CCOC(=O)/C=C/C(=O)Nc1ccc(CCN2CC[C@]34CCCC[C@H]3[C@H]2Cc2ccc(O)cc24)cc1
Ratio ED50 (Mus musculus [9]): 4
ED50 (Mus musculus [1]): 1.2 mg/kg
Time (Mus musculus [2]): 60 min
Time (Mus musculus [13]): 2.5 h
inhibition (Mus musculus [14]): Active

CC(=O)Oc1ccc2c(c1)[C@@]13CCCC[C@H]1[C@@H](C2)N(CCc1ccc(N2C(=O)C=CC2=O)cc1)CC3
inhibition (Mus musculus [8]): Active
ED50 (Mus musculus [1]): 0.59 mg/kg
Time (Mus musculus [2]): 30 min
Time (Mus musculus [15]): 4 h

CC(=O)Oc1ccc2c(c1)[C@@]13CCCC[C@H]1[C@@H](C2)N(CCCc1ccccc1N1C(=O)C=CC1=O)CC3
ED50 (Mus musculus [1]): 48.4 mg/kg
Time (Mus musculus [2]): 30 min
Time (Mus musculus [3]): 3 h
inhibition (Mus musculus [16]): Active

O=C(CBr)Nc1cccc(CCN2CC[C@]34CCCC[C@H]3[C@H]2Cc2ccc(O)cc24)c1
inhibition (Mus musculus [17]): Active
ED50 (Mus musculus [1]): 0.58 mg/kg
Time (Mus musculus [2]): 30 min
Time (Mus musculus [18]): 3 h

CC(=O)Oc1ccc2c(c1)[C@@]13CCCC[C@H]1[C@@H](C2)N(CCCc1ccc(N2C(=O)C=CC2=O)cc1)CC3
ED50 (Mus musculus [1]): > 50 mg/kg
Time (Mus musculus [19]): 2 h
inhibition (Mus musculus [20]): Active

O=C(CBr)Nc1cccc(CCCN2CC[C@]34CCCC[C@H]3[C@H]2Cc2ccc(O)cc24)c1
ED50 (Mus musculus [1]): > 100 mg/kg
Time (Mus musculus [3]): 1 h
inhibition (Mus musculus [5]): Active

O=C1C=CC(=O)N1c1cccc(CCCN2CC[C@]34CCCC[C@H]3[C@H]2Cc2ccc(O)cc24)c1
ED50 (Mus musculus [1]): > 50 mg/kg
Time (Mus musculus [19]): 2 h
inhibition (Mus musculus [20]): Active

CCOC(=O)/C=C\C(=O)Nc1cccc(CCCN2CC[C@]34CCCC[C@H]3[C@H]2Cc2ccc(O)cc24)c1
ED50 (Mus musculus [1]): > 100 mg/kg
Time (Mus musculus [19]): 2 h
inhibition (Mus musculus [20]): Active

O=C1C=CC(=O)N1c1ccccc1CCN1CC[C@]23CCCC[C@H]2[C@H]1Cc1ccc(O)cc13
ED50 (Mus musculus [1]): > 100 mg/kg
Time (Mus musculus [21]): 1 h
inhibition (Mus musculus [22]): Active

CCOC(=O)/C=C/C(=O)Nc1cccc(CCCN2CC[C@]34CCCC[C@H]3[C@H]2Cc2ccc(O)cc24)c1
ED50 (Mus musculus [1]): 76.5 mg/kg
Time (Mus musculus [2]): 30 min
Time (Mus musculus [23]): 5.5 h
inhibition (Mus musculus [24]): Active

Reference: ChEMBL document CHEMBL3272313, “3-Hydroxy-17-aralkylmorphinans as potential opiate receptor-site-directed alkylating agents” (J Med Chem, 1977)
